Screening results deposited in PubChem BioAssay by several laboratories.
GPR7 antagonist: blocks human GPR7 receptor signaling. AID 1861. actives 1.1% (n = 290,000). P48145. inhibition, % at 4.4 µM. GPR7-expressing cells, fluorescence antagonist assay; in the data active means inhibition above about 16%, passing the limit was not always enough;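 further: cells stimulated with the agonist NPW; 0% = agonist with vehicle and 100% = vehicle without agonist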
TAAR1 antagonist: antagonists of human TAAR1; CHO RD-HGA16 TAAR1, Fluo-8 calcium fluorescence, antagonist; AID 624466; inhibition, % at 3 µM; actives 1.5% (n = 360,000);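 active means inhibition above a per-plate cutoff, the mean inhibition of test compounds on that plate plus 3 SD, cut at about 49% in these data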;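 further: 0% = DMSO plus EC80 beta-PEA response and 100% = DMSO alone without agonist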
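Test system – hTAAR1-expressing CHO RD-HGA16 cells, Gα16-coupled · Also added – β-PEA at EC80 concentration, post-compound challenge · Compound – 3 µM, single point · Incubation – dye loading 75 min at 37 °C, then 30 min room temperature · Measured by – Fluo-8 intracellular calcium dye fluorescence, real-time kinetic reads · Benchmarks – vehicle and agonist controls · Replicates – singlicate, one well per test compound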
TAAR1 agonist: agonists of human TAAR1. actives 0.99% (n = 360,000). AID 624467. activation, % at 3 µM. CHO RD-HGA16 TAAR1, Fluo-8 calcium fluorescence; vehicle wells 0%, saturating PEA agonist 100%;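 active means activation above the mean activation of all test compounds in the run plus 3 SD, cut at about 38% in these data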
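Assay system: CHO-derived RD-HGA16 cells with stable Gα16 and human TAAR1; timing: 17-24 h seeding, 75 min 37 °C dye, 30 min RT; read-out: % activation from peak over basal fluorescence ratio, DMSO-to-PEA scaled; measured by: kinetic Fluo-8 calcium fluorescence; benchmarks: low control DMSO, high control PEA (EC100); doses: 3 µM single concentration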
DAGLB inhibitor: diacylglycerol lipase beta (human) inhibition; Q8NCG7; HEK293T DAGLB membrane lysate, EnzChek fluorogenic substrate; inhibition, % at 5.17 µM; actives 0.059% (n = 340,000); in the data active means inhibition above about 34%;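 further: 0% = enzyme with vehicle and 100% = wells lacking enzyme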
Target sequence (Q8NCG7 whole entry, looked up): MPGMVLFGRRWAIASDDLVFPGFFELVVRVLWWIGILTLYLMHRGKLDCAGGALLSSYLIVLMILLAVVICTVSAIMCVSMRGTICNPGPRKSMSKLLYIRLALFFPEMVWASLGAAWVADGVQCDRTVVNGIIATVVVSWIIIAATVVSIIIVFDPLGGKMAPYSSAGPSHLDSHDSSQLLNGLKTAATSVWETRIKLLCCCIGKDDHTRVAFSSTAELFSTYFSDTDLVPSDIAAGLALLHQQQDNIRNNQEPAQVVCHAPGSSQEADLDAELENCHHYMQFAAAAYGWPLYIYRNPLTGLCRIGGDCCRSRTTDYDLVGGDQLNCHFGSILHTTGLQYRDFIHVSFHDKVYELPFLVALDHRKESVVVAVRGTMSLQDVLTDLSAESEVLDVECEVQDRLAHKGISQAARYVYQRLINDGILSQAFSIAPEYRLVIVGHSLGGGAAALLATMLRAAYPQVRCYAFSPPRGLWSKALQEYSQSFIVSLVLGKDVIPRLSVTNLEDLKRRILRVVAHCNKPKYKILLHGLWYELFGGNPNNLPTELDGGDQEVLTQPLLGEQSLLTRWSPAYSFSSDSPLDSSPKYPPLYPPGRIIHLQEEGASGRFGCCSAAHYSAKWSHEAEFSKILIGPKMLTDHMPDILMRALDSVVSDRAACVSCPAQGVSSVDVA
MPTP inh: inhibitors of mitochondrial permeability transition pore | isolated mouse mitochondria, Ca2+ swelling absorbance, 30 min | inhibition, % at 10 µM | actives 1.4% (n = 360,000);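 active means inhibition of 50% or more, scaled per plate between neutral and stimulator controls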;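 further: 0% = DMSO wells given calcium and 100% = 1 mM EGTA wells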
TAAR1 ag conf: confirmation of human TAAR1 agonists. shares compounds with TAAR1 agonist. CHO RD-HGA16 TAAR1, Fluo-8 calcium fluorescence; scaled: DMSO 0%, maximal phenethylamine 100%. activation, % at 3 µM. actives 82% (n = 2,400). AID 651783;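 active means activation above a cutoff set at the run's mean compound activation plus 3 SD, cut at about 39% in these data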
Ga16 nonsel ag: nonselective agonist in parental cells, TAAR1 agonist counter-screen | activation, % at 3 µM | shares compounds with TAAR1 agonist | CHO-Ga16 parental, Fluo-8 calcium fluorescence; normalized to maximal ATP response, DMSO zero | AID 651787 | actives 50% (n = 2,400);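 active means activation above the run cutoff, the mean activation over all tested wells plus 3 SD, cut at about 12% in these data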;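 further: 0% = DMSO wells and 100% = maximal ATP response on the peak over basal ratio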
TAAR1 desens: TAAR1 response desensitization, agonist counter-screen; shares compounds with TAAR1 agonist; CHO RD-HGA16 hTAAR1, Fluo-8 calcium, beta-PEA response inhibition; inhibition, % at 3 µM; actives 46% (n = 2,400); AID 651951;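 active means inhibition above the run cutoff, the mean inhibition of all test compounds plus 3 SD, cut at about 49% in these data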;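 further: beta-PEA stimulus applied at its EC80; loss of beta-PEA calcium signal after compound pretreatment read as receptor desensitization; 0% = DMSO with beta-PEA at EC80 and 100% = DMSO alone without agonist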
Ga16 antag count: nonselective Ga16 antagonism, counter-screen | shares compounds with TAAR1 agonist | actives 39% (n = 2,400) | CHO-Ga16 ATP-induced calcium, Fluo-8 fluorescence | inhibition, % at 3 µM;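 active means inhibition above the plate's mean compound inhibition plus 3 SD, computed per plate, cut at about 22% in these data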;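 further: 0% = EC80 ATP with DMSO and 100% = DMSO wells without ATP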
Active calls of the source: *; . = no result given. A selection: hits, their analogues and other compounds. The true share with any hit is near 4%.

SMILES	GPR7 antagonist	TAAR1 antagonist	TAAR1 agonist	DAGLB inhibitor	MPTP inh	TAAR1 ag conf	Ga16 nonsel ag	TAAR1 desens	Ga16 antag count
C/C(NCCc1ccccc1)=C1/CCOC1=O	.	90*	91*	2	1	98*	0	88*	3
N#C[C@H](N)[C@H]1O[C@@H](n2ccc(=O)[nH]c2=O)[C@H](O)[C@@H]1O	.	-36	1	.	.	.	.	.	.
CC(C)(C)c1ccc(C2(C)NC(=O)N(CC(=O)c3ccc[nH]3)C2=O)cc1 (centres undefined)	-1	-13	56*	-1	0	35	13*	22	18
OC(CNCc1cccc(Cl)c1)c1ccccc1 (centres undefined)	10	7	6	-1	-2	.	.	.	.
COc1ccc(NC(=S)Nc2ccc3nc(C)c(C)nc3c2)cc1	0	19	0	-1	3	.	.	.	.
CCc1c(-c2cccc(F)c2)ncn1CCc1ccccc1OC	.	-20	6	.	.	.	.	.	.
COc1cc(/C=C2/SC(=S)N(Cc3ccccc3)C2=O)cc(Cl)c1O	89*	89*	103*	-12	11	182*	198*	101*	100*
Cc1cc(C)cc([C@H]2C[C@]34CN(Cc5ccccc5)S(=O)(=O)[C@H]3C[C@H]2O4)c1	.	5	2	.	.	.	.	.	.
COCCCN1C(=O)C(CC(=O)NC2CCCCC2)CC(C(=O)N2CCOCC2)=C1C (centres undefined)	.	9	0	0	0	.	.	.	.
Cc1ccccc1C(=O)NNC(=S)NC(=O)c1cccs1	4	65*	128*	2	2	67*	69*	29	30*
COc1ccc(C(=O)NCCSc2ccccc2)cc1	-2	15	-1	-3	0	.	.	.	.
O=C(c1ccccc1)c1ccc(OCC(O)CNCc2cccc(Cl)c2)cc1 (centres undefined)	22	7	58*	-5	3	95*	43*	60*	40*
CN1C(C(=O)NCCc2cccs2)CC2Cn3c(nc4ccccc43)C21 (centres undefined)	.	.	.	1	0	.	0	.	2
CCc1nc2ccc(C(=O)NCCCn3ccnc3)cn2c1N(C)Cc1ccc(N(C)C)cc1	.	-9	2	.	-2	.	.	.	.
CCSC1=C(C#N)C(c2ccccc2Cl)C(C(=O)c2cccs2)C(O)(C(F)(F)F)N1 (centres undefined)	-4	-11	0	1	-2	.	.	.	.
COc1ccc(S(=O)(=O)NNC(=S)NCCc2ccccc2)c(OC)c1	-2	-30	49*	1	-2	17	1	3	6
Cc1cc(C(=O)CN2C(=O)C(=O)N(Cc3ccco3)C2=O)c(C)n1CCc1ccc(F)cc1	.	7	48*	-2	-2	88*	9	43	12
COc1ccc(Cn2c(SCc3ccccc3C)nc3cc(OC)c(OC)cc3c2=N)cc1	-1	9	52*	1	14	71*	31*	47	34*
CCCCCNC(=O)C1CC=CCC1C(=O)O (centres undefined)	-1	-5	49*	0	-1	33	3	9	6
CC(CCc1ccccc1)NC(=O)c1ccccc1C(=O)O (centres undefined)	-1	-12	48*	-2	-1	63*	20*	2	2
O=C(O)CC(Sc1ccc(Cl)cc1)C(=O)Nc1ccccc1 (centres undefined)	.	2	1	.	.	.	.	.	.
C=CCN=C1NC(c2cccc(Cl)c2)C(C(=O)OC)=C(C)N1Cc1cccc(C(F)(F)F)c1 (centres undefined)	.	81*	67*	.	.	36	27*	56*	51*
CCc1ccc(/C=N/NC(=O)c2ccccn2)cc1	-1	-6	1	0	2	.	.	.	.
O=C(Nc1cccc(Cl)c1N1CCOCC1)c1ccco1	2	-1	0	-7	1	.	.	.	.
CN(C)c1ccc(-c2csc(C(O)c3ccc(F)cc3)n2)cc1 (centres undefined)	.	91*	77*	.	-1	90*	59*	98*	73*
SMILES	GPR7 antagonist	TAAR1 antagonist	TAAR1 agonist	DAGLB inhibitor	MPTP inh	TAAR1 ag conf	Ga16 nonsel ag	TAAR1 desens	Ga16 antag count
COc1ccc(CC(N)c2csc(Nc3cc(Oc4ccccc4)ncn3)n2)cc1 (centres undefined)	.	35	56*	.	4	58*	32*	52*	42*
COc1ccccc1Cc1c(-c2ccccc2)nc2ccc(C)cn12	.	-3	0	.	.	.	.	.	.
CCCNC(=S)Nc1cccc(C(F)(F)F)c1	-13	4	1	2	0	.	.	.	.
COc1ccc(N/N=C(\C#N)C(N)=O)cc1	-4	10	-1	0	0	.	.	.	.
Cc1ccc(S(=O)(=O)NC2=NCN(Cc3ccccc3)CN2)cc1	-9	-2	2	-1	2	.	.	.	.
CC1CC(C)CN(C(=O)c2cccc(S(=O)(=O)NCc3ccccc3)c2)C1 (centres undefined)	.	4	58*	-10	-1	50*	2	14	15
O=c1ccoc2ccccc12	.	-9	0	.	-2	.	.	.	.
CSCC[C@H](N)C(=O)N1CCC(C(=O)N[C@@H](C)C(=O)NCc2ccc(F)cc2)CC1	-7	-12	1	-2	0	.	.	.	.
C[C@@H]1CC2=C(C(=O)OC(C)(C)O2)[C@H](c2ccc(Cl)cc2)O1	.	-8	0	.	1	.	.	.	.
c1ccc(CCNc2ncnc3nc[nH]c23)cc1	-5	33	71*	-2	-5	89*	9	82*	18
NC(Cc1ccc(C(F)(F)F)cc1)c1csc(Nc2nccc(C(F)(F)F)n2)n1 (centres undefined)	.	41	61*	.	3	43*	20*	40	23*
CC(C)CNc1ncnc2c1ncn2[C@H]1CN(Cc2ccc(Cl)cc2)C[C@@H](CO)O1	.	5	0	.	1	.	.	.	.
CCC(CC)NC(=O)CON=C1c2ccccc2-c2ccccc21	-11	21	43*	-5	3	14	10	20	8
O=C(COC(=O)c1cc(Br)ccc1O)Nc1ccc2c(c1)OCO2	.	70*	75*	-6	0	44*	36*	48	40*
CC(C)C1OC(CCc2ccccc2)Cc2[nH][nH]c(=O)c21 (centres undefined)	.	-26	1	.	1	.	.	.	.
CCN(CC)c1ccc(/C=C/C(=O)C2C(=O)C=C(C)OC2=O)cc1 (centres undefined)	3	108*	406*	-46	2	536*	664*	109*	105*
CCOC(=O)C(=O)N(C)c1c(CC)nc2c(OCCC3CCCCC3)cccn12	.	-17	1	.	-1	.	.	.	.
